Measurements taken from ChEMBL document CHEMBL2321751, “Optimization of chloronitrobenzamides (CNBs) as therapeutic leads for human African trypanosomiasis (HAT)” (J Med Chem, 2013).
Values after ≈ are worked out from the molar mass of the structure shown.

Legend:
[1] = tested on: HEK293; assay: Cytotoxicity against HEK293 cells after 72 hrs by Cell Titre Glo assay; type: cell-based; settings: Homo sapiens, HEK293, 72 h
Summary of the method: (§1)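 Human cells grown to 80% confluence were plated in 384-well format and received compound dilutions by pin tool. After 72 h at 37 °C in 5% CO2, viability was measured by CellTiter-Glo luminescence.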

[2] = tested on: Trypanosoma brucei gambiense; assay: Antitrypanosomal activity against Trypanosoma brucei gambiense STIB930 after 70 hrs by Alamar Blue assay; type: functional, organism-based; settings: STIB930, 70 h
Summary of the method: (§2)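 T. b. gambiense strains were grown in HMI-9 with 15% heat-inactivated FBS and 5% human serum. 10000 trypanosomes per well were seeded into serial drug dilutions and held 70 h at 37 °C in humidified 5% CO2. Resazurin was then added for a further 4–6 h, and fluorescence was read (ex 536/em 588 nm). IC50 was taken by linear regression from sigmoidal dose-inhibition curves.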

[3] = tested on: Trypanosoma brucei rhodesiense; assay: Antitrypanosomal activity against bloodstream forms of wild type Trypanosoma brucei rhodesiense STIB900 after 70 hrs by Alamar Blue assay; type: functional, organism-based; settings: STIB900, 70 h
Summary of the method: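 T. b. rhodesiense STIB 900 was cultured in MEM with Earle's salts and Baltz supplements (0.2 mM 2-mercaptoethanol, 1 mM Na-pyruvate, 0.5 mM hypoxanthine, 15% heat-inactivated horse serum). 2000 bloodstream forms per well were exposed to serial drug dilutions for 70 h at 37 °C in humidified 5% CO2. Resazurin followed for 2–4 h, read by fluorescence (ex 536/em 588 nm). IC50 came from sigmoidal curves by linear regression.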

[4] = tested on: BJ; assay: Cytotoxicity against human BJ cells after 72 hrs by Cell Titre Glo assay; type: cell-based; summary of the method: as §1
[5] = tested on: Trypanosoma brucei brucei; assay: Antitrypanosomal activity against Trypanosoma brucei brucei 221 after 48 hrs by Cell Titre Glo assay; type: functional, organism-based; settings: Trypanosoma brucei, 221, 48 h
Summary of the method: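 Bloodstream-form parasites grown in HMI-9 with 10% heat-inactivated FBS, 10% Serum Plus and penicillin/streptomycin at 37 °C, 5% CO₂, to 1 × 10⁶ cells/mL. Diluted to 1 × 10⁴ cells/mL, then dosed with a DMSO dilution series by pin transfer. Incubated 48 h at 37 °C, 5% CO₂. Viability read by CellTiter-Glo luminescence. EC₅₀ from a variable-slope sigmoidal fit. Mean of six replicates, errors as 95% CI.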

[6] = tested on: HepG2; assay: Cytotoxicity against human HepG2 cells after 72 hrs by Cell Titre Glo assay; type: cell-based; settings: HepG2, 72 h; summary of the method: as §1
[7] = Half life in mouse liver microsomes; type: ADME, Microsome
Summary of the method: (§3)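 Liver microsomes (human: pooled from 200 mixed-gender donors; mouse: female […]) were diluted in 0.1 M potassium phosphate, pH 7.4, with EDTA, then spiked from a 2 mM DMSO/acetonitrile compound stock. Reactions were started with cofactor solutions A+B and kept at 37 °C with shaking. Samples at 0, 0.5, 1, 2 and 4 h were quenched with cold methanol containing 10 μM warfarin and analysed by UPLC-MS (SIR). k = −2.303 × slope of log peak-area ratio versus time; t1/2 = 0.693/k.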

[8] = tested on: Raji; assay: Cytotoxicity against human Raji cells after 72 hrs by Cell Titre Glo assay; type: cell-based; summary of the method: as §1
[9] = Half life in human liver microsomes; type: ADME, Microsome; summary of the method: as §3
[10] = Kinetic solubility of the compound in PBS buffer at pH 3.0 after 18 hrs by UV spectrophotometric analysis; type: physicochemical; settings: read-out: Kinetic_solubility
[11] = Kinetic solubility of the compound in PBS buffer at pH 7.4 after 18 hrs by UV spectrophotometric analysis; type: physicochemical; settings: for Kinetic_solubility: buffer, pH 7.4, 18 h, BLD = below limit of detection; for solubility kinetic at 18 h: PBS buffer, pH 7.4, read-out: Kinetic_solubility
Summary of the method: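 Compound from a 10 mM stock was added to PBS pH 7.4 and left 18 h at room temperature. The suspension was filtered, and the filtrate was mixed 1:1 with 1-propanol. Solubility was derived from UV spectrum AUC (250–500 nm) relative to a 1-propanol/PBS reference. Run in triplicate.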

[12] = Permeability of the compound at pH 7.4 by PAMPA; type: ADME; settings: for Papp: PAMPA, read-out: permeability
Summary of the method: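 Compound (10 mM DMSO stock) was diluted in system solution buffer pH 7.4 and placed in the donor chamber of a PAMPA sandwich whose membrane was coated with GIT lipid. Acceptor buffer filled the acceptor chamber, and the assembly was stirred for 30 min. Donor and acceptor UV spectra (250–500 nm) were compared with a reference to give the permeability coefficient. Run in triplicate.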

[13] = Permeability of the compound at pH 3.0 by PAMPA; type: ADME; settings: read-out: permeability
[14] = tested on: Trypanosoma brucei gambiense; assay: Antitrypanosomal activity against Trypanosoma brucei gambiense DAL 898R after 70 hrs by Alamar Blue assay; type: functional, organism-based; summary of the method: as §2
[15] = tested on: Trypanosoma brucei gambiense; assay: Antitrypanosomal activity against Trypanosoma brucei gambiense KO48 after 70 hrs by Alamar Blue assay; type: functional, organism-based; settings: KO48, 70 h; summary of the method: as §2
[16] = tested on: Trypanosoma brucei brucei; assay: Antitrypanosomal activity against blood stream stage of Trypanosoma brucei brucei after 48 hrs by Cell Titre Glo assay; type: functional, organism-based
Summary of the method: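 Culture-adapted parasites were grown in HMI-9 with 10% heat-inactivated FBS, 10% Serum Plus and penicillin/streptomycin to 1 × 10⁶ cells/mL, then diluted to 1 × 10⁴ cells/mL. DMSO dilution series were pin-transferred and plates held 48 h at 37 °C in 5% CO2. After 30 min at room temperature, CellTiter-Glo was added and luminescence read after 8 min.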

| SMILES | EC50 [1] | EC50 [2] | EC50 [3] | EC50 [4] | EC50 [5] | EC50 [6] | half-life [7] | EC50 [8] | half-life [9] | solubility kinetic at 18 h [10] | Kinetic_solubility [11] | Papp [12] | Papp [13] | EC50 [14] | EC50 [15] | solubility kinetic at 18 h [11] | EC50 [16] | permeability ([12]; pampa, BLD = below limit of detection) |
| --- | --- | --- | --- | --- | --- | --- | --- | --- | --- | --- | --- | --- | --- | --- | --- | --- | --- | --- |
| O=C(Nc1ccc(F)c(-c2nc3ccccc3s2)c1)c1cc([N+](=O)[O-])c(N2CCNCC2)cc1Cl | > 25 µM | 0.17 µM | 0.14 µM | > 25 µM | 0.058 µM | > 25 µM | > 4 h | > 25 µM | > 4 h |  |  |  |  |  |  |  |  |  |
| CN1CCN(c2cc(Cl)c(C(=O)Nc3cccc(-c4nc5ccccc5s4)c3)cc2[N+](=O)[O-])CC1 | 14.2 µM | 0.16 µM | 0.21 µM | > 25 µM | 0.11 µM | 8.6 µM | 0.81 h | 14.5 µM | 3.3 h | 46 µM (≈ 23.4 µg/mL) | BLD | 366 ×10⁻⁶ cm/s | 108 ×10⁻⁶ cm/s |  |  |  |  |  |
| O=C(Nc1ccc(Cl)c(C(F)(F)F)c1)c1cc([N+](=O)[O-])ccc1Cl | > 27 µM | 0.82 µM | 1.8 µM | > 27 µM | 1.1 µM | > 27 µM |  | > 27 µM |  |  |  | 8 ×10⁻⁶ cm/s |  | 1.6 µM | 1.3 µM | 0.58 µM (≈ 0.22 µg/mL) |  |  |
| O=C(Nc1cccc(-c2nc3ccccc3s2)c1)c1cc([N+](=O)[O-])ccc1Cl | > 27 µM | 0.11 µM | 0.16 µM | > 27 µM | 0.19 µM | > 25 µM | 0.18 h | > 27 µM | 1 h | 0.51 µM (≈ 0.209 µg/mL) |  | 12 ×10⁻⁶ cm/s | 51 ×10⁻⁶ cm/s | 0.2 µM | 0.17 µM | 0.58 µM (≈ 0.238 µg/mL) |  |  |
| O=C(Nc1ccc2oc(-c3ccc(F)cc3)nc2c1)c1cc([N+](=O)[O-])ccc1Cl |  | 0.42 µM | 3.8 µM |  | 6 µM |  |  |  |  |  |  |  |  | 4.4 µM | 2.6 µM |  | 0.64 µM |  |
| O=C(Nc1cccc(-c2nc3ccccc3s2)c1)c1cc([N+](=O)[O-])c(N2CCNCC2)cc1Cl | 12.7 µM |  |  | > 25 µM | 0.19 µM | 5.3 µM |  | > 25 µM |  | 0.98 µM (≈ 0.484 µg/mL) |  | 276 ×10⁻⁶ cm/s | < 1 ×10⁻⁶ cm/s |  |  | 0.72 µM (≈ 0.356 µg/mL) |  |  |
| Cc1ccc(-c2nc3ccccc3s2)cc1NC(=O)c1cc([N+](=O)[O-])c(N2CCN(C)CC2)cc1Cl | > 25 µM | 0.001 µM | 0.011 µM | > 25 µM | 0.041 µM | > 25 µM | 1.3 h | > 25 µM | 1.6 h | 0.56 µM (≈ 0.292 µg/mL) |  | 74 ×10⁻⁶ cm/s | 60 ×10⁻⁶ cm/s |  |  | 0.7 µM (≈ 0.365 µg/mL) |  |  |
| COc1ccc(-c2nc3ccccc3s2)cc1NC(=O)c1cc([N+](=O)[O-])ccc1Cl | > 25 µM | 0.063 µM | 0.073 µM | > 25 µM | 0.12 µM | > 25 µM | > 4 h | > 25 µM | 3.7 h |  | BLD |  |  |  |  |  |  | BLD |
| Cc1ccc(-c2nc3ccccc3s2)cc1NC(=O)c1cc([N+](=O)[O-])ccc1Cl | > 14 µM | 0.036 µM | 0.013 µM | > 14 µM | 0.006 µM | > 14 µM | > 4 h | > 14 µM | > 4 h |  | BLD | 41 ×10⁻⁶ cm/s |  |  |  |  |  |  |
| O=C(Nc1nc(-c2ccc(F)c(F)c2)cs1)c1cc([N+](=O)[O-])ccc1Cl | 8.3 µM | 0.56 µM | 1.5 µM | > 27 µM | 2.5 µM | > 27 µM |  | 13 µM |  |  | BLD | 37 ×10⁻⁶ cm/s |  | 1.6 µM | 0.63 µM |  |  |  |
| Cc1ccc(-c2nc3ccccc3s2)cc1NC(=O)c1cc([N+](=O)[O-])c(N2CCNCC2)cc1Cl | > 25 µM | 0.002 µM | 0.007 µM | 14.5 µM |  | > 25 µM | > 4 h | > 25 µM | > 4 h | 1.15 µM (≈ 0.584 µg/mL) |  | 4 ×10⁻⁶ cm/s | 0.6 ×10⁻⁶ cm/s |  |  | 0.08 µM (≈ 0.0406 µg/mL) |  |  |
| O=C(Nc1cccc(-c2nc3ccccc3o2)c1)c1cc([N+](=O)[O-])ccc1Cl | > 25 µM | 0.21 µM | 0.37 µM | > 25 µM | 0.48 µM | > 25 µM |  | > 25 µM |  |  |  | 45 ×10⁻⁶ cm/s |  | 0.62 µM | 0.46 µM | 0.47 µM (≈ 0.185 µg/mL) | 0.29 µM |  |
| O=C(Nc1cccc(-c2nc3ccccc3s2)c1)c1cc([N+](=O)[O-])c(N2CCOCC2)cc1Cl | > 25 µM |  |  | > 25 µM | 0.22 µM | > 25 µM |  | > 25 µM |  | 0.07 µM (≈ 0.0346 µg/mL) |  | 18 ×10⁻⁶ cm/s | 106 ×10⁻⁶ cm/s |  |  | 0.37 µM (≈ 0.183 µg/mL) |  |  |
